This is an account of results in ChEMBL document CHEMBL4004837, “Synthesis and Characterization of Urofuranoic Acids: In Vivo Metabolism of 2-(2-Carboxyethyl)-4-methyl-5-propylfuran-3-carboxylic Acid (CMPF) and Effects on in Vitro Insulin Secretion” (J Med Chem, 2017).

Data set [1] in a line: Initial plasma concentration in mouse at 3 mg/kg, iv. Format: ADME, organism-based. An outline of the steps: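 Mouse pharmacokinetics after single intravenous CMPF dosing at 1 or 3 mg/kg. Plasma exposure was followed over time to derive AUC, C0, terminal half-life, clearance and volume of distribution.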
For data set [2], the system named is Plasma. Briefly: Drug metabolism in CD1 mouse plasma assessed as glycerol conjugate formation at 6 mg/kg, ip dosed once daily for 3 days followed by dosing of 1:1 mixtures of 2-(2-Carboxyethyl)-4-methyl-5-(1-propyl-1-13C)furan-3-carboxylic Acid and test compound on day 4 and 5 measured 1 hr post dose on day 5 by HPLC-MS analysis. The format is ADME, organism-based. The conditions noted are these: in vivo. An outline of the steps: (§1)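 CMPF given 6 mg/kg i.p. once daily for three days. On days four and five, 1:1 mixtures of stable-isotope-labelled and unlabelled CMPF were dosed. Mice were killed 1 h after the day-five dose. Plasma, adipose, muscle and liver were collected and analysed by HPLC-MS (MS/MS for product ions). Metabolites were identified by their distinctive isotope patterns from the labelled/unlabelled mixture.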

The test system of data set [3] is Liver. The experiment in a line: Drug metabolism in CD1 mouse liver assessed as monoacylglycerol conjugate formation at 6 mg/kg, ip dosed once daily for 3 days followed by dosing of 1:1 mixtures of 2-(2-(Carboxy-13C)ethyl)-4-methyl-5-propylfuran-3-carboxylic-2-13C Acid and test compound on day 4 and 5 measured 1 hr post dose on day 5 by HPLC-MS analysis. Format: ADME, organism-based. The conditions noted are these: in vivo. In short, it runs like this:
(§2)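 Mice received CMPF 6 mg/kg intraperitoneally for three days, then 1:1 labeled/unlabeled CMPF mixtures on days four and five. On day five they were euthanized 1 h post-dose, and plasma, adipose, muscle and liver were collected. Samples were analysed by HPLC-MS, with MS/MS of product ions. Metabolites were identified by the distinctive isotope patterns from the 1:1 label mixture.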

In data set [4] the target is CYP2C9 (Homo sapiens, UniProt P11712). The experiment in a line: Inhibition of human microsomal CYP2C9 at 10 uM after 10 mins by single quad LC/MS analysis. As to conditions: microsomes. The format is ADME.
Sequence of CYP2C9 (P11712 whole entry): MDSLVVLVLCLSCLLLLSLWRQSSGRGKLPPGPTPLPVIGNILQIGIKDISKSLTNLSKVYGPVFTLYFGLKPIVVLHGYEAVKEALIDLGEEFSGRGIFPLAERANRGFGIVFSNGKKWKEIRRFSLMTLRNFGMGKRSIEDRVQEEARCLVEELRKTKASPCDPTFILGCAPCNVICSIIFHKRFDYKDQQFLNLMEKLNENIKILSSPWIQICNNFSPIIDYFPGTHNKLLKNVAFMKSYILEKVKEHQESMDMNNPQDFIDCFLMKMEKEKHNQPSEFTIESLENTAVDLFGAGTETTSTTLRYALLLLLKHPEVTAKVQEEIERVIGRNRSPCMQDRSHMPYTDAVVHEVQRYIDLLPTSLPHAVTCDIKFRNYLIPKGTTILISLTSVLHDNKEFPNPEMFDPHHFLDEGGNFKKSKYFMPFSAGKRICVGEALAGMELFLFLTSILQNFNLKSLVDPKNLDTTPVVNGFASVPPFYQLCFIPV
Data set [5] can be described thus: Drug metabolism in CD1 mouse muscle assessed as oxidative metabolites formation at 6 mg/kg, ip dosed once daily for 3 days followed by dosing of 1:1 mixtures of 2-(2-(Carboxy-13C)ethyl)-4-methyl-5-propylfuran-3-carboxylic-2-13C Acid and test compound on day 4 and 5 measured 1 hr post dose on day 5 by HPLC-MS analysis. Format: ADME, organism-based, Muscle tissue. As to conditions: in vivo. In short, it runs like this: as §2

Data set [6] relates to Plasma. Briefly: Drug metabolism in CD1 mouse plasma assessed as loss of C2 carboxyl during fragmentation at 6 mg/kg, ip dosed once daily for 3 days followed by dosing of 1:1 mixtures of 2-(2-Carboxyethyl)-4-methyl-5-(1-propyl-1-13C)furan-3-carboxylic Acid and test compound on day 4 and 5 measured 1 hr post dose on day 5 by HPLC-MS analysis. Format: ADME, organism-based. The conditions noted are these: in vivo. An outline of the steps: as §1

SMILES strings stand for the structures.

Compound `CCCc1oc(CCC(=O)O)c(C(=O)O)c1C` gave a C0 in data set [1] of 130 µM. Also, the Drug metabolism result is “Metabolite_Notdetected” in data set [2], “Metabolite_Notdetected” in data set [3], “Metabolite_Notdetected” in data set [5] and “Metabolite_Detected” in data set [6]. For the same compound, in data set [4], the inhibition at 10 min, 10 µM came to 0%.

The inhibition is the relative decrease from the control value, in per cent. A low value points to a response near the control.
